Converted amounts (≈) assume the structure as drawn. The source made the active and inactive calls. The rule behind the calls is not given here.

One may read the IC50 as the concentration needed to halve the response being measured.

The test system of series [1] is Clostridioides difficile. Put plainly: Antibacterial activity against Clostridium difficile ATCC 17858 after 16 hrs by agar diffusion method. Type of series: functional. (A growth-free zone around the sample is the usual read-out of agar diffusion tests.)
For series [2], the system named is Staphylococcus haemolyticus. Put plainly: Antibacterial activity against multidrug-resistant Staphylococcus haemolyticus isolate 1729 after 16 hrs by agar diffusion method. Type of series: functional.
The test system of series [3] is Staphylococcus aureus. Put plainly: Antibacterial activity against multidrug-resistant Staphylococcus aureus isolate 3797 after 16 hrs by agar diffusion method. Type of series: functional.
For series [4], the system named is Cutibacterium acnes. Put plainly: Antibacterial activity against Propionibacterium acnes ATCC 25746 after 16 hrs by agar diffusion method. The format is functional.
Series [5] has as its system Streptococcus pyogenes. Put plainly: Antibacterial activity against Streptococcus pyogenes isolate 49 after 16 hrs by agar diffusion method. Type of series: functional.
Series [6] deals with Enterococcus faecium. Put plainly: Antibacterial activity against Vancomycin A-inducible resistant Enterococcus faecium isolate 569 after 16 hrs by agar diffusion method. Type of series: functional.
Series [7] relates to Streptococcus pneumoniae. Description: Antibacterial activity against Streptococcus pneumoniae ATCC BAA1407 after 16 hrs by agar diffusion method. The format is functional.
The subject of series [8] is Streptococcus pneumoniae. Put plainly: Antibacterial activity against Streptococcus pneumoniae isolate 44 after 16 hrs by agar diffusion method. Type of series: functional.
In series [9] the test system is Staphylococcus intermedius. Put plainly: Antibacterial activity against Staphylococcus intermedius ATCC 29663 after 16 hrs by agar diffusion method. The format is functional.
Series [10] concerns Staphylococcus haemolyticus. Put plainly: Antibacterial activity against Staphylococcus haemolyticus isolate 1730 after 16 hrs by agar diffusion method. Type of series: functional.
Series [11] has as its system Staphylococcus aureus. Put plainly: Inhibition of DNA synthesis in Staphylococcus aureus isolate 12ST assessed as reduction in 5-[3H]thymidine incorporation preincubated for 5 mins followed by 5-[3H]thymidine addition and measured after 5 mins by liquid scintillation counting method. The format is functional, organism-based. The essentials: (§1)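 S. aureus 12ST was grown overnight in 0.2× LB, diluted 200-fold, and grown at 37 °C to OD600 0.2–0.25. Aliquots were exposed to compound for 5 min at 37 °C (0.5% DMSO maximum final). Label was then added ([6-3H]thymidine 0.15 μCi/sample; D-[6-3H]glucosamine 0.4 μCi/sample) for 5 min at 37 °C. Samples were precipitated with ice-cold 5% TCA for ≥30 min, filtered, washed, and scintillation counted.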
In general terms: Uptake of a labelled nucleoside into DNA is a usual measure of proliferation.

Series [12] deals with Mycolicibacterium smegmatis. Put plainly: Antibacterial activity against Mycobacterium smegmatis after 16 hrs by agar diffusion method. The format is functional, organism-based.
A short description of series [13]: Growth inhibition of human PANC1 cells at 90 uM after 48 hrs by MTT assay relative to control. The format is cell-based. The settings on record: PANC-1 cells, read-out: GI. For orientation: Formazan colour is commonly taken as a measure of viable cells.
For series [14], the system named is Staphylococcus aureus. Description: Bactericidal activity against Staphylococcus aureus isolate 3797 up to 8 times MIC up to 24 hrs by time kill assay. The format is functional, organism-based.
Series [15] has as its system HEK293. Description: Growth inhibition of HEK293 cells after 48 hrs by MTT assay. The settings on record: Homo sapiens, HEK293, 48 h. Type of series: cell-based.
The subject of series [16] is Staphylococcus aureus. Description: Bactericidal activity against Staphylococcus aureus ATCC 6538P up to 8 times MIC up to 24 hrs by time kill assay. Type of series: functional, organism-based.
The test system of series [17] is Candida albicans. Put plainly: Antifungal activity against Candida albicans after 16 hrs by agar diffusion method. The format is functional, organism-based.
Series [18] relates to Staphylococcus aureus. Description: Antibacterial activity against methicillin-resistant Staphylococcus aureus isolate 3864 after 16 hrs by agar diffusion method. The format is functional.
Series [19] deals with Staphylococcus aureus. Description: Inhibition of RNA synthesis in Staphylococcus aureus isolate 12ST assessed as reduction in [3H]uridine incorporation up to 60 ug/ml preincubated for 5 mins followed by [3H]uridine addition and measured after 5 mins by liquid scintillation counting method. The format is functional, organism-based. Put shortly: (§2)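 S. aureus 12ST was grown overnight in 0.2× LB, diluted 200-fold and grown at 37 °C to OD600 0.2–0.25. 80 µL aliquots got medium or compound (added at 10× final) for 5 min at 37 °C. [5,6-3H]uridine 0.15 µCi or L-[5-3H]tryptophan 0.25 µCi was added for 5 min more. Samples were precipitated in ice-cold 5% TCA, filtered and scintillation-counted. DMSO ≤0.5% final.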

For series [20], the system named is Staphylococcus aureus. Description: Bactericidal activity against Staphylococcus aureus ATCC 6538P at 8 times MIC up to 2 to 4 hrs by time kill assay relative to control. Type of series: functional.
The subject of series [21] is Staphylococcus aureus. Put plainly: Inhibition of cell wall synthesis in Staphylococcus aureus isolate 12ST assessed as reduction in [3H]glucosamine hydrochloride incorporation preincubated for 5 mins followed by [3H]glucosamine hydrochloride addition and measured after 5 mins by liquid scintillation counting method. The format is functional, organism-based. Put shortly:
as §1

The test system of series [22] is Enterococcus faecium. Description: Antibacterial activity against Enterococcus faecium isolate 568 after 16 hrs by agar diffusion method. The format is functional.
The subject of series [23] is Staphylococcus aureus. Put plainly: microbe, parasite or virus in culture. The settings on record: ATCC 29213, 16 h.
Series [24] relates to Bacillus subtilis. Put plainly: Inhibition of cell wall synthesis in Bacillus subtilis BAU102 assessed as induction of beta-galactosidase activity preincubated for 120 mins followed by beta-galactosidase chromogenic substrate addition. The format is functional, organism-based.
Series [25] has as its system Staphylococcus aureus. Put plainly: microbe, parasite or virus in culture. The settings on record: ATCC 6538P, 16 h.
Series [26] deals with Staphylococcus aureus. Put plainly: Stimulation of protein synthesis in Staphylococcus aureus isolate 12ST assessed as increase in L-[3H]tryptophan incorporation preincubated for 5 mins followed by L-[3H]tryptophan addition and measured after 5 mins by liquid scintillation counting method. Type of series: functional, organism-based. The essentials: as §2
For series [27], the system named is Staphylococcus aureus. Description: Bactericidal activity against Staphylococcus aureus isolate 3797 at 8 times MIC up to 2 to 4 hrs by time kill assay relative to control. Type of series: functional.

With `CN[C@H](CC(C)C)C(=O)N[C@H]1C(=O)N[C@@H](CC(N)=O)C(=O)N[C@H]2C(=O)N[C@H]3C(=O)N[C@H](C(=O)N[C@H](C(=O)O)c4cc(O)cc(O)c4-c4cc3ccc4O)[C@H](O)c3ccc(c(Cl)c3)Oc3cc2cc(c3O[C@@H]2O[C@H](CO)[C@@H](O)[C@H](O)[C@H]2O[C@H]2C[C@](C)(N)[C@H](O)[C@H](C)O2)Oc2ccc(cc2Cl)[C@H]1O` [VANCOMYCIN], the MIC in series [1] (ATCC 17858, 16 h) is 0.5 µg/mL (≈ 0.345 µM); in [2] (isolate 1729, 16 h), 2 µg/mL (≈ 1.38 µM); in series [3] (isolate 3797, 16 h), 8 µg/mL (≈ 5.52 µM); in [4] (ATCC 25746, 16 h), 0.25 µg/mL (≈ 0.173 µM); in [5] (isolate 49, 16 h), 0.25 µg/mL (≈ 0.173 µM); in series [6] (isolate 569, 16 h), more than 128 µg/mL. Further, the MIC worked out at 0.5 µg/mL (≈ 0.345 µM) in [7] (ATCC BAA1407, 16 h); 0.125 µg/mL (≈ 0.0863 µM) in series [8] (isolate 44, 16 h); 1 µg/mL (≈ 0.69 µM) in series [9] (NCTC 11048, 16 h); 2 µg/mL (≈ 1.38 µM) in series [10] (isolate 1730, 16 h).

For the molecule `COc1c(OC)c2c(=O)c3cc(C)n(C(CC4CN(C)C(=N)N4)C(=O)O)c(=O)c3c(=O)c2c2cc3c(=O)c4cc(O)cc(O)c4c(=O)c3c(OC)c12` (stereo unspecified), the IC50 in [11] turned out to be 2 µg/mL (≈ 2.81 µM); in [15], 55 µM; in series [21] it was 5 µg/mL (≈ 7.04 µM). In addition, the inhibition entry in [11] and in series [21] was “Dose-dependent effect” in each case. The MIC in series [1] (ATCC 17858, 16 h) amounted to 2 µg/mL (≈ 2.81 µM); in [2] (isolate 1729, 16 h) it was 0.015 µg/mL (≈ 0.0211 µM); in series [3] (isolate 3797, 16 h), 0.03 µg/mL (≈ 0.0422 µM); in series [4] (ATCC 25746, 16 h), 0.25 µg/mL (≈ 0.352 µM); in series [18] (isolate 3864, 16 h), 0.03 µg/mL (≈ 0.0422 µM); in series [22] (isolate 568, 16 h), 4 µg/mL (≈ 5.63 µM). Also, the MIC was 0.5 µg/mL (≈ 0.704 µM) in [5] (isolate 49, 16 h); 2 µg/mL (≈ 2.81 µM) in series [6] (isolate 569, 16 h); 0.0005 µg/mL (≈ 0.000704 µM) in [23]; 0.25 µg/mL (≈ 0.352 µM) in series [7] (ATCC BAA1407, 16 h); 0.25 µg/mL (≈ 0.352 µM) in [8] (isolate 44, 16 h); 0.004 µg/mL (≈ 0.00563 µM) in series [25]. Besides, the MIC in series [9] (NCTC 11048, 16 h) turned out to be 0.007 µg/mL (≈ 0.00985 µM); in series [10] (isolate 1730, 16 h) it was 0.03 µg/mL (≈ 0.0422 µM). The result in series [12], in series [14], in [16] and in series [17] was inactive. Moreover, in series [13], the inhibition at 48 h, 90 µM is 20%. For the same molecule, the inhibition entry in series [19] is “inactive”. Further, the Activity in series [20] and in series [27] was more than 99.9% each time. The inhibition result in [24] was “Active”. Also, in series [26], the outcome was Active.

With GENTAMICIN, the MIC in [1] is 128 µg/mL; in [2], more than 128 µg/mL; in series [3], 64 µg/mL; in [4] it was 2 µg/mL; in [18], more than 128 µg/mL; in [22], 32 µg/mL. Also, the MIC was 16 µg/mL in series [5]; 16 µg/mL in series [6]; 64 µg/mL in series [7]; 8 µg/mL in series [8]; less than 0.125 µg/mL in [9] (NCTC 11048); more than 128 µg/mL in series [10].
